From PubChem
Rows were chosen to be rich in hits. Some 4.5% of all compounds tested hit in one or more screens of this group.
MrgX1 agonist: agonists of human MrgX1 receptor; Q96LB2; MrgX1-HEK293 cells, Fluo-4 calcium fluorescence, agonist mode; stronger effect = higher value; B-score at 10 µM; actives 0.44% (n = 310,000); AID 588627;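 active = calcium response B-score plate-corrected fluorescence ratio at least 3 library SD, with starting fluorescence B-score inside 5 SD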
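Test system: HEK293 cells stably expressing human MrgX1 receptor; Input: fifteen thousand cells per well; Dosing: compound delivered in addition one of three; Schedule: overnight seeding, then 1 h dark dye loading; Technique: Fluo-4 NW calcium fluorescence; Measure: B-scored fluorescence response ratio; Controls: positive and negative controls per plate.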
MrgX1 antagonist: blocks BAM8-22 activation of human MrgX1 receptor. AID 588676. MRGX1-HEK293 calcium flux, Fluo-4, BAM8-22 antagonism; stronger effect = lower value. B-score at 10 µM. actives 1.3% (n = 310,000). Q96LB2;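 active = calcium-response B-score plate-corrected more than 3 library SD below zero, starting fluorescence within 5 deviations, no agonist response on first addition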;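 also: peak minus trough fluorescence over baseline after final BAM8-22 challenge near maximal dose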
RGS4 block: inhibitors of human RGS4. P49798. HEK293 M3R/RGS4 inducible, Fluo-4 calcium flux; stronger effect = higher value; triggered by carbachol at its EC20. B-score at 10 µM. actives 0.45% (n = 310,000);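 active = B-score, a plate-corrected calcium signal, over three deviations above library mean, with baseline fluorescence within five deviations of library mean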;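 also: RGS4 expression induced by doxycycline in cells with stable M3 receptor; B-score is computed from the integrated fluorescence ratio over baseline after carbachol; higher B-score means a larger calcium signal and so more RGS4 inhibition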
Target sequence (P49798 whole entry, looked up): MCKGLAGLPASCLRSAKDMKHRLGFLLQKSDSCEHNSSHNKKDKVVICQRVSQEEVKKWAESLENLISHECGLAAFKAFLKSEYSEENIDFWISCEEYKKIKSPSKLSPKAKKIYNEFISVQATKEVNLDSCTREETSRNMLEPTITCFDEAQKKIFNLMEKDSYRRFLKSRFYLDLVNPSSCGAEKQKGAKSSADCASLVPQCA
PHOSPHO1 inh: inhibitors of human PHOSPHO1 phosphatase; inhibition, % at 13.3 µM; actives 1.1% (n = 290,000); Q8TCT1; AID 1565; recombinant PHOSPHO1, absorbance phosphatase assay; in the data active = inhibition above about 60%
Target sequence (Q8TCT1 whole entry, looked up): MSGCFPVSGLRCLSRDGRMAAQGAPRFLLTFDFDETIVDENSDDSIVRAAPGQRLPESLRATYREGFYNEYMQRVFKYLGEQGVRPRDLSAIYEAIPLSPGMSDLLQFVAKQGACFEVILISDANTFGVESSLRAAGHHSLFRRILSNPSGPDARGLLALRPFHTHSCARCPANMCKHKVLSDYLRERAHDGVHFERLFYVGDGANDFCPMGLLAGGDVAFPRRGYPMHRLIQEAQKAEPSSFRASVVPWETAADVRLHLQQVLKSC
RGS4 pot: potentiators or activators of RGS4; HEK293 M3R/inducible RGS4, carbachol calcium flux Fluo4; stronger effect = lower value; B-score at 10 µM; actives 0.92% (n = 310,000); AID 463111;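 active = B-score of the integrated calcium signal more than 4 SD below the library mean, with starting fluorescence not abnormally high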;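 also: negative B-score means reduced calcium response which marks RGS4 activation or potentiation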
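Assay system: Inducible-RGS4 HEK293 cells carrying M3 receptor | Schedule: Compound preincubation 20 min at room temperature before agonist | Signal: Kinetic calcium fluorescence imaging with Fluo4-AM dye, 2 µM | Read-out basis: B score from integrated fluorescence ratio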
MrgX1 PAM: allosterically activates human MrgX1 receptor signaling. Q96LB2. MrgX1-HEK293, Fluo-4 calcium flux, FDSS; stronger effect = higher value. actives 0.63% (n = 310,000). B-score at 10 µM;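 active = plate-corrected calcium response at least 3 library SD above typical, normal starting fluorescence, not activating the receptor alone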;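 also: compound read alongside a low EC10 to EC30 dose of BAM8-22 agonist; peak minus trough fluorescence over baseline measured at the second addition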
A number is an active result; 0 = inactive; - = no result shown.

SMILES	MrgX1 agonist	MrgX1 antagonist	RGS4 block	PHOSPHO1 inh	RGS4 pot	MrgX1 PAM
O=[N+]([O-])c1ccc2nc(NS(=O)(=O)c3ccccc3[N+](=O)[O-])sc2c1	0	0	0	0	0	10
CCOC(=O)c1c(N2C(=O)Nc3ccccc3N2O)sc2c1CCCC2	37	0	0	0	0	0
COc1ccccc1OC(C)C(=O)Nc1nc(-c2ccc(S(=O)(=O)N3CCOCC3)cc2)cs1 (stereo not drawn)	0	0	0	0	0	0
Cc1cc(/C([O-])=C(/C(=S)Nc2ccc(F)cc2)[n+]2ccccc2)c(C)n1-c1ccc(F)cc1	0	0	0	95.7	0	0
CCn1c(C)[n+](CC(O)COCC2CC=CCC2)c2ccccc21 (stereo not drawn)	0	0	0	104	0	0
CCOc1ccc(/C=N/OCC(=O)NCc2ccc3c(c2)OCO3)cc1OC	0	-5.92	0	0	0	0
CCC(C)[C@H]1CNCCN1CCc1cccc(F)c1 (stereo partly drawn)	0	0	0	-	0	0
CCCC(C)C(=O)Nc1nc(C)c(-c2csc(Nc3cc(OC)ccc3OC)n2)s1 (stereo not drawn)	0	0	0	77	0	0
COCCCNCCOCCOc1ccc(C)cc1[N+](=O)[O-]	0	0	0	0	0	0
CCN(CC)CCNC(=O)c1sc2nc(-c3ccccc3)cn2c1C	0	0	0	0	0	0
CCCCn1c(SCC(=O)N2CCN(c3ccccc3)CC2)nc2ccsc2c1=O	0	0	0	78	0	0
CCOc1cc(/C=C2/C(=N)N3C(=NC2=O)SN=C3S(C)(=O)=O)ccc1OC(=O)c1ccco1	0	0	0	0	0	13
COc1ccc(CNC(=O)CN(Cc2ccco2)C(=O)CCC(=O)Nc2ccccn2)cc1	0	0	0	0	0	0
CCCc1cc(C(=O)N2CCCC(C(=O)c3ccc(Cl)cc3)C2)n(C)n1 (stereo not drawn)	0	0	0	0	0	0
N=C1/C(=C/c2ccc(OC(=O)c3ccco3)cc2)C(=O)N=C2SC=CN12	0	0	0	0	0	12
CN(C)c1ccc(/C=C(/C#N)C(=O)NCc2ccccc2)o1	0	-4.91	0	0	0	0
CCCCNC(=O)c1ccc2nc(-c3ccco3)c(-c3ccco3)nc2c1	0	0	0	0	0	0
COC(=O)C1=C(N)Oc2cc(C)n(Cc3cccnc3)c(=O)c2C1c1cc(OC)ccc1OC (stereo not drawn)	0	0	0	0	0	0
Cc1ccc(/C=N/NC(=O)CSc2nc3ccccc3c(=O)n2-c2ccccc2C)s1	0	0	0	0	0	0
CCN=C1NN=C(c2cc(C)n(CCc3ccccc3)c2C)CS1	-	-	-	0	-	-
Cc1[nH]c(=O)cc2ccccc12	0	0	0	94	0	0
COc1cc(C(=O)COC(=O)c2cc([N+](=O)[O-])ccc2N2CCOCC2)ccc1OC(F)F	0	-6.15	0	-	0	0
Cc1nn(CCc2n[nH]c(=S)n2-c2cccc(Cl)c2)c(C)c1[N+](=O)[O-]	0	0	0	92.7	0	0
